Reference: ChEMBL document CHEMBL5365542, “Difluoromethyl-1,3,4-oxadiazoles Are Selective, Mechanism-Based, and Essentially Irreversible Inhibitors of Histone Deacetylase 6” (J Med Chem, 2023)
Positions count from the first letter of the chain named. Activity calls are given as the source filed them. The calls are words filed in the database; no cut-off is given here.

Experiments:
[1] = test system: T1, Histone deacetylase 6 (Danio rerio), F8W4B7 [H573A]; assay: Irreversible inhibition of Danio rerio HDAC6 H573A mutant catalytic domain 2 assessed as enzyme catalysed ring opening by measuring reduction in 2-(benzylamino)-N'-(2,2,2-trifluoroacetyl)pyrimidine-5-carbohydrazide formation at 100 uM incubated overnight by LC-MS analysis
T1 sequence (whole entry): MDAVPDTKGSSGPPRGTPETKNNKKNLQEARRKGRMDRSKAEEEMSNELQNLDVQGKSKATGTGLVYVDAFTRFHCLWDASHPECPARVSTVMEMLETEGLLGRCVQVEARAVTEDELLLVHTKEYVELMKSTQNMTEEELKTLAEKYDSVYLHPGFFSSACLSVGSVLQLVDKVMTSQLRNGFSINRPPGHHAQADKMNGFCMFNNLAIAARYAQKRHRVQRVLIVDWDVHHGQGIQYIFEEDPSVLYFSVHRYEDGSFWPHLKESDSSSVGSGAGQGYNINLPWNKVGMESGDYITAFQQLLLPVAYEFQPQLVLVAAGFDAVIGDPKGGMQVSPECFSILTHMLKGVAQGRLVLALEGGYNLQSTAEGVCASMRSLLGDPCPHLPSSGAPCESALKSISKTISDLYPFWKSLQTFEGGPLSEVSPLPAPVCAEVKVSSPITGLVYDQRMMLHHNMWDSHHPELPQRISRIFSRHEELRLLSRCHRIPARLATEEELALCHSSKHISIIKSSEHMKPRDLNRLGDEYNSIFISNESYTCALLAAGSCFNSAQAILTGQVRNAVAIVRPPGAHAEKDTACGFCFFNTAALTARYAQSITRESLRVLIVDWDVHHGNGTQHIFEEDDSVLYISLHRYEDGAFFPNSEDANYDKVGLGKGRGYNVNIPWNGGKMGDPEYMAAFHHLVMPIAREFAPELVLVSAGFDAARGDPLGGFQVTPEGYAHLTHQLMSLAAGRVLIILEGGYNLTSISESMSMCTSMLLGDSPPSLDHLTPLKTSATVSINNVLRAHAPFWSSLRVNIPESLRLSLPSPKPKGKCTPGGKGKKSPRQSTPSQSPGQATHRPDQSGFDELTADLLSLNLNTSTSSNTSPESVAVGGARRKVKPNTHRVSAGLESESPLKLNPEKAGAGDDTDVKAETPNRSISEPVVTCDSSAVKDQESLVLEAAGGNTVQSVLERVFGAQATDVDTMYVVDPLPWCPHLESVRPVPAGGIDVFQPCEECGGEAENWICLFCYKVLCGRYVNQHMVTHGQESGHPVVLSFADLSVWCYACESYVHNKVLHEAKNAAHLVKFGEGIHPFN
Summary of the method: (§1)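 Zebrafish HDAC6 CD2 mutants were made by site-directed mutagenesis and expressed in BL21(DE3). Enzyme at 50 μM was incubated overnight with 100 μM inhibitor in 50 mM HEPES pH 7.5, 100 mM KCl, 1 mM TCEP, 5% glycerol; an enzyme-free control was included. Protein was methanol-precipitated and filtered, and products were analysed by C18 UPLC-MS with a 2-min gradient.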

[2] = test system: T1, Histone deacetylase 6 (Danio rerio), F8W4B7 [H573A]; assay: Irreversible inhibition of Danio rerio HDAC6 H573A mutant catalytic domain 2 assessed as enzyme catalysed ring opening by measuring reduction in 2-(Benzylamino)-N'-(2,2-difluoroacetyl)pyrimidine-5-carbohydrazide formation at 100 uM incubated overnight by LC-MS analysis; summary of the method: as §1
[3] = test system: T2, Histone deacetylase 6 (Danio rerio), F8W4B7 [Y745F]; assay: Irreversible inhibition of Danio rerio HDAC6 Y745F mutant catalytic domain 2 assessed as enzyme catalysed ring opening by measuring reduction in 2-(benzylamino)-N'-(2,2,2-trifluoroacetyl)pyrimidine-5-carbohydrazide formation at 100 uM incubated overnight by LC-MS analysis; summary of the method: as §1
T2 sequence (whole entry): T1 sequence (whole entry) with A573H, Y745F

| SMILES | inhibition [1] | inhibition [2] | inhibition [3] |
| --- | --- | --- | --- |
| FC(F)c1nnc(-c2cnc(NCc3ccccc3)nc2)o1 | Active | Active | inactive |
| FC(F)(F)c1nnc(-c2cnc(NCc3ccccc3)nc2)o1 | Active | Active | inactive |
